Screening results as filed in PubChem BioAssay.
This is a sample that favours compounds with a hit; in the whole collection about 3.5% have one here.
RGS4 pot: RGS4 potentiators or activators, primary screen, cell-based, HEK293 M3R inducible RGS4, calcium flux; carbachol calcium flux Fluo4; active compounds read low; B-score at 10 µM; 0.92% of 310,000 active; AID 463111, 2010;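 active = B-score of the integrated calcium signal more than 4 SD below the library mean, with starting fluorescence not abnormally high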;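 note: negative B-score means reduced calcium response which marks RGS4 activation or potentiation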
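Detection: kinetic calcium fluorescence imaging with Fluo4-AM dye, 2 µM / Material: HEK293 cells with stable M3R and inducible RGS4 / Schedule: recording 10 s baseline at 1 Hz, 100 s post-agonist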
MrgX1 agonist: agonists of human MrgX1 receptor, primary screen, HEK293 cells, Fluo-4 calcium flux; Mas-related G-protein coupled receptor member X1 (Homo sapiens), Q96LB2; Fluo-4 calcium fluorescence, agonist mode; active compounds read high; B-score at 10 µM; 0.44% of 310,000 active; AID 588627, 2011;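 active = calcium response B-score plate-corrected fluorescence ratio at least 3 library SD, with starting fluorescence B-score inside 5 SD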
Target sequence (Q96LB2 whole entry, looked up): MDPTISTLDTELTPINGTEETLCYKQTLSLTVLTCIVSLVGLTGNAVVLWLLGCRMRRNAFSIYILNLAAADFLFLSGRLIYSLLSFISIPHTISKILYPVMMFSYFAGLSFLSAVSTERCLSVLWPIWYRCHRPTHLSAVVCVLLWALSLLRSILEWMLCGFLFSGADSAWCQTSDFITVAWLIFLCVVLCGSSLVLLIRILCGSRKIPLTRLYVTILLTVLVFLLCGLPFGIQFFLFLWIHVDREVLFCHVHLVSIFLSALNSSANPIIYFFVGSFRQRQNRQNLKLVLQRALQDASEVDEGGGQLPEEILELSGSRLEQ
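Material: HEK293 cells stably expressing human MrgX1 receptor | Quantity: 15,000 cells per well | Times: Cells plated overnight, dye loaded 0.5 h 37 °C, 0.5 h room temperature | Measured by: Kinetic Fluo-4 NW fluorescence of intracellular calcium | Control set: Positive and negative controls per plate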
MrgX1 allo act: positive allosteric modulators of MrgX1, primary screen, HEK293 cells, Fluo-4 calcium flux | Mas-related G-protein coupled receptor member X1 (Homo sapiens), Q96LB2 | FDSS; active compounds read high | B-score at 10 µM | 0.63% of 310,000 active | AID 588675, 2011;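 active = plate-corrected calcium response at least 3 library SD above typical, normal starting fluorescence, not activating the receptor alone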;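 note: compound read alongside a low EC10 to EC30 dose of BAM8-22 agonist; peak minus trough fluorescence over baseline measured at the second addition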
MrgX1 antagonist: antagonists of human MrgX1 receptor, primary screen, HEK293 cells, Fluo-4 calcium flux. 1.3% of 310,000 active. BAM8-22 antagonism; active compounds read low. B-score at 10 µM. Mas-related G-protein coupled receptor member X1 (Homo sapiens), Q96LB2;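 active = calcium-response B-score plate-corrected more than 3 library SD below zero, starting fluorescence within 5 deviations, no agonist response on first addition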;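 note: peak minus trough fluorescence over baseline after final BAM8-22 challenge near maximal dose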
RGS4 inh: RGS4 inhibitors, primary screen, cell-based, HEK293 M3R inducible RGS4, calcium flux; Regulator of G-protein signaling 4 (Homo sapiens), P49798; Fluo-4 calcium flux; active compounds read high; triggered by carbachol at its EC20; B-score at 10 µM; 0.45% of 310,000 active;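 active = B-score, a plate-corrected calcium signal, over three deviations above library mean, with baseline fluorescence within five deviations of library mean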;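 note: RGS4 expression induced by doxycycline in cells with stable M3 receptor; B-score is computed from the integrated fluorescence ratio over baseline after carbachol; higher B-score means a larger calcium signal and so more RGS4 inhibition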
Target sequence (P49798 whole entry, looked up): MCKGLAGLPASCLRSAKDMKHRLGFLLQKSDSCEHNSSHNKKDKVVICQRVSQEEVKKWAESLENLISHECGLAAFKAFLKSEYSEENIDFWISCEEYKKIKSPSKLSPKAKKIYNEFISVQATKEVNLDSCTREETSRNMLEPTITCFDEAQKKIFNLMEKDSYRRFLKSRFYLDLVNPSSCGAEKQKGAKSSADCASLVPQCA
MrgX1 ag reconf: MrgX1 receptor agonists, duplicate retest, confirmation, HEK293 cells, Fluo-4 calcium flux; shares compounds with MrgX1 agonist; Fluo-4 calcium fluorescence, FDSS; activation, % at 10 µM; 78% of 600 active; AID 602412, 2012;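 active = calcium signal rise, corrected for plate position, at least 3 library SD high, with starting brightness within 5 such deviations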
HEK293 Ca flux: nonspecific calcium signal in parental HEK293, confirmation, counter-screen for MrgX1 antagonist project, parental HEK293 cells, Fluo-4 calcium flux. shares compounds with MrgX1 antagonist. Fluo-4 calcium fluorescence, FDSS. fluorescence ratio F(max-min)/F0 at 10 µM. 2% of 4,000 active. AID 624111, 2012;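 active = duplicate-averaged calcium fluorescence ratio at least three times the standard deviation of buffer wells, a nonspecific response in parental cells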
HEK293 Ca counter: calcium response in parental HEK293 cells, primary screen, counter-screen for MrgX1 allosteric activator project, cell-based, Fluo-4 calcium flux, duplicate; shares compounds with MrgX1 antagonist; Fluo-4 fluorescence ratio; active compounds read high; fluorescence ratio F(max-min)/F0 at 10 µM; 0.4% of 4,000 active;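 active = calcium fluorescence ratio, averaged over duplicates, at least 3 SD of the buffer-well ratio, meaning a nonspecific response in receptor-free cells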;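 note: untransfected parental HEK293 lacking MrgX1 used as counterscreen for MrgX1 allosteric activators; fluorescence change taken during the second addition on a kinetic imager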
HEK293 Ca cntr2: calcium response in parental HEK293 cells, primary screen, counter-screen for MrgX1 agonist project, cell-based, Fluo-4 calcium flux, duplicate, agonist mode; shares compounds with MrgX1 antagonist; Fluo-4 calcium fluorescence (FDSS); active compounds read high; fluorescence ratio F(max-min)/F0 at 10 µM; 8.7% of 4,000 active;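 active = calcium fluorescence ratio at least three times the spread of buffer wells, meaning a non-specific response in parental cells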
Numbers without * were called inactive; i = inactive; x = no result given.

SMILES	RGS4 pot	MrgX1 agonist	MrgX1 allo act	MrgX1 antagonist	RGS4 inh	MrgX1 ag reconf	HEK293 Ca flux	HEK293 Ca counter	HEK293 Ca cntr2
CCC(=O)N1CCCc2cc(S(=O)(=O)CCC(=O)Nc3ccccc3C)ccc21	i	i	i	i	i	x	x	x	x
Cc1cc2oc(=O)cc(CN3CCCc4ccccc43)c2cc1C	i	67*	i	i	i	179%*	i	i	i
NC1=NC2=C(CCCC2)C2(CCCCC2)S1	i	32*	i	i	i	160%*	i	i	i
CCCOc1ccc(-c2csc3ncn(Cc4ccc(C(=O)O)cc4)c(=O)c23)cc1	i	32*	i	i	i	204%*	i	i	i
Cc1cc(-c2nn(-c3ccccc3F)cc2CN2CCN(c3ccncc3)CC2)c(C)s1	i	56*	i	i	i	268%*	i	i	i
O=C(O)/C=C/C(=O)N1CCN(c2cccc(Cl)c2)CC1	i	i	i	i	i	x	x	x	x
CSc1nc(O)c(C(c2ccccc2Cl)c2c(O)nc(SC)[nH]c2=O)c(=O)[nH]1	i	i	i	i	i	x	x	x	x
Cc1[nH]c2ccccc2c1-c1nc(N)sc1C	i	38*	i	i	i	i	i	i	i
Cc1ccc(-c2n[nH]c(Cc3ccccc3)n2)cc1	i	28*	i	i	i	97%*	i	i	i
C/C(=N\NC(=O)c1cccc(Br)c1)c1cccc(NC(=O)c2ccc(C)o2)c1	i	i	i	i	i	x	x	x	x
Cc1nc(Nc2ccccc2)sc1C(=O)c1ccc(F)cc1	i	i	i	i	i	x	x	x	x
CCOC(=O)c1ccc2c(c1)N(CC#N)C(=O)C(C)(C)O2	i	50*	i	i	i	109%*	i	i	46*
Cc1cc(C)nc(/N=C(\N)Nc2ccc(SC(F)F)cc2)n1	i	57*	i	i	i	444%*	i	i	98*
N#Cc1ccc(-c2ccccc2)nc1SCCN1CCOCC1	i	28*	i	i	i	171%*	i	i	i
O=c1c2cc(Cl)ccc2nc(-c2ccc(Cl)c(Cl)c2)n1O	-7.7*	151*	i	i	i	719%*	i	i	122*
CCc1nnc(NS(=O)(=O)c2ccc(NC(=O)c3cc(Cl)ccc3OC)cc2)s1	i	i	i	i	i	x	x	x	x
CCCC(=O)N(CC(=O)Nc1sc(C)c(C)c1C(N)=O)Cc1ccccc1	i	i	i	i	i	x	x	x	x
CCOC(=O)c1c(CC(C)C)csc1NC(=O)c1ccccc1C(=O)O	i	37*	i	i	i	220%*	i	i	i
CCn1cnc2cc(NCc3ccc(Br)cc3)ccc21	i	34*	i	i	i	197%*	i	i	i
Cc1ccc(S(=O)(=O)C(C#N)c2nc3ccccc3nc2N2CCCC2)cc1 (stereo unspecified)	i	30*	i	i	i	i	i	i	52*
O=C(O)CCn1c(SCc2cccc3ccccc23)nc2ccccc21	i	i	i	i	i	x	x	x	x
CCOCCCn1c(=S)[nH]c2cc(C(=O)NCCOC)ccc2c1=O	i	i	i	i	i	x	x	x	x
CCCCNc1c(-c2ccc(-c3cccc(Cl)c3)cc2)nc2ccccn12	i	i	i	i	i	x	x	x	x
CS(=O)(=O)c1nc(-c2ccccc2)cc(C(F)(F)F)n1	i	38*	i	i	i	184%*	i	i	i
CC1(c2ccccc2)CC(C)(C)N2C(=O)C(=O)c3cccc1c32 (stereo unspecified)	i	29*	i	i	i	i	i	i	i
SMILES	RGS4 pot	MrgX1 agonist	MrgX1 allo act	MrgX1 antagonist	RGS4 inh	MrgX1 ag reconf	HEK293 Ca flux	HEK293 Ca counter	HEK293 Ca cntr2
O=C(CNC(c1ccccc1)c1ccccc1)Nc1c(F)cccc1F	i	i	i	i	i	x	x	x	x
COCC(=O)Nc1nnc(SCC(=O)N2C(C)CCCC2C)s1 (stereo unspecified)	i	i	i	i	i	x	x	x	x
COc1ccc(CCNC(=O)c2ccc(CS(=O)Cc3ccc(C)cc3)o2)cc1OC (stereo unspecified)	i	i	i	i	i	x	x	x	x
Cc1nn(Cc2ccccc2)c2c1C(c1cccc(Cl)c1)C(C#N)=C(N)O2 (stereo unspecified)	i	35*	i	i	i	174%*	i	i	47*
CCOC(=O)CSc1nc(Nc2ccc3c(c2)OCO3)c2ccccc2n1	i	i	i	i	i	x	x	x	x
CCOC(=O)CSc1nc(N)c(C#N)c(-c2cccs2)c1C#N	i	i	i	i	i	x	x	x	x
O=C(c1ccc(-c2cccc(Cl)c2Cl)o1)N1CCOCC1	i	i	i	i	i	x	x	x	x
Cc1ccc(C(=O)NC(=S)NNC(=O)c2ccccc2)cc1	i	78*	i	i	i	492%*	i	i	100*
CCCCOc1ccc(OCCNC(=O)C2CCCN2C(=O)Nc2ccccc2)cc1 (stereo unspecified)	i	i	i	i	i	x	x	x	x
O=C(Nc1nnc(-c2ccccn2)o1)c1cccc(Br)c1	i	29*	i	i	i	111%*	i	i	i
